Assay [1] in a line: Inhibition of His-tagged full-length Hsp90 (unknown origin)/GST-tagged Cdc37M (unknown origin) interaction after 1 hr by HTRF assay. The arrangement: species or system Homo sapiens. The method, boiled down:
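TR-FRET in PBS containing 400 mM KF, pH 7.3. His-tagged full-length Hsp90 and GST-Cdc37M, each 250 nM final, incubated with compound for 1 h at 37 °C. Anti-GST-Cryptate and anti-6His-XL665 then added for a further 0.5 h at 37 °C. Excitation 320 nm, emission 665/620 nm, reported as ratio ×10,000. Negative and blank controls run in each assay.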
For orientation: TR-FRET usually uses a lanthanide donor and a delayed reading to cut background.

For the next assay, the system named is HCT-116. In words: Antiproliferative activity against human HCT116 cells after 48 hrs by MTT assay. The format is functional, cell-based. The note with it: HCT-116, 48 h. The method, boiled down: (§1)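 Cells in log phase seeded at about 1.0 × 10^5 cells/mL in 96-well plates, left 12 h at 37 °C, 5% CO2. Compounds dissolved in DMSO, added at 2.5, 5, 10, 20 and 50 µM, 48 h exposure. Absorbance read at 570/630 nm dual wavelength. Survival expressed relative to negative control. IC50 by Bliss method (n = 5), tests done in triplicate.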

A further assay has as its system MCF7. Nature of the assay: Antiproliferative activity against human MCF7 cells after 48 hrs by MTT assay. The format is functional, cell-based. The note with it: MCF7, 48 h. The method, boiled down: as §1
A general note: Tetrazolium dyes change colour on reduction, which living cells bring about.

Another assay deals with HepG2. In words: Antiproliferative activity against human HepG2 cells after 48 hrs by MTT assay. Type of assay: functional, cell-based. As to conditions: HepG2, 48 h. The method, boiled down: as §1
A further assay has as its system A549. Nature of the assay: Antiproliferative activity against human A549 cells after 48 hrs by MTT assay. Type of assay: functional, cell-based. As to conditions: A549, 48 h. The method, boiled down: as §1

A value given as a limit tells only on which side of the number the result lay.

On to `COc1cccc2sc(NC(=O)[C@@]3(C)CC[C@]4(C)CC[C@]5(C)C(=CC(=O)[C@@H]6[C@@]7(C)CC[C@H](O)C(C)(C)[C@@H]7CC[C@]65C)[C@@H]4C3)nc12`, for which the IC50 (usually the concentration at which inhibition is half-maximal) in assay [1] is over 100 µM; in the assay with HCT-116 it was 74.7 µM; with MCF7 it was 74.5 µM; in the assay with HepG2 it was 86.3 µM; in the assay on A549, 76 µM.

Consider `CC(=O)O[C@H]1CC[C@]2(C)[C@H]3C(=O)C=C4[C@@H]5C[C@@](C)(C(=O)Nc6nc7ccc(Cl)cc7s6)CC[C@]5(C)CC[C@@]4(C)[C@]3(C)CC[C@H]2C1(C)C`, for which the IC50 came to 77.6 µM in assay [1]; 68.5 µM in the assay on HCT-116; 66.7 µM in the assay with MCF7; 73.1 µM in the assay with HepG2; 62.6 µM in the assay with A549.

Regarding `CC(=O)O[C@H]1CC[C@]2(C)[C@H]3C(=O)C=C4[C@@H]5C[C@@](C)(C(=O)Nc6nc7c(Cl)cccc7s6)CC[C@]5(C)CC[C@@]4(C)[C@]3(C)CC[C@H]2C1(C)C`, the IC50 (in assay [1]; with HCT-116; in the assay with MCF7; in the assay on HepG2; with A549) was over 100 µM throughout.

Take `Cc1cccc2sc(NC(=O)[C@@]3(C)CC[C@]4(C)CC[C@]5(C)C(=CC(=O)[C@@H]6[C@@]7(C)CC[C@H](O)C(C)(C)[C@@H]7CC[C@]65C)[C@@H]4C3)nc12`: the half-maximal inhibitory concentration (IC50) (in assay [1]; with HCT-116; in the assay on MCF7; with HepG2; with A549) was over 100 µM in each case.

As to `CC(=O)O[C@H]1CC[C@]2(C)[C@H]3C(=O)C=C4[C@@H]5C[C@@](C)(C(=O)Nc6nc7ccc(F)cc7s6)CC[C@]5(C)CC[C@@]4(C)[C@]3(C)CC[C@H]2C1(C)C`, the IC50 is 54.3 µM in assay [1]; over 100 µM in the assay with HCT-116; 71.2 µM with MCF7; 65.6 µM in the assay on HepG2; 85.5 µM in the assay with A549.

For the compound `CC1=C(O)C(=O)C=C2C1=CC=C1[C@@]2(C)CC[C@@]2(C)[C@@H]3C[C@](C)(C(=O)O)CC[C@]3(C)CC[C@]12C` [CELASTROL], the IC50 in assay [1] was 6.22 µM; in the assay on HCT-116, 5.26 µM; with MCF7, 6.84 µM; in the assay with HepG2 it was 6.17 µM; with A549, 6.59 µM.

In the case of `CC1(C)[C@@H](O)CC[C@]2(C)[C@H]3C(=O)C=C4[C@@H]5C[C@@](C)(C(=O)Nc6nc7ccc(Br)cc7s6)CC[C@]5(C)CC[C@@]4(C)[C@]3(C)CC[C@@H]12`, the IC50 was determined as 41.3 µM in assay [1]; 37.4 µM in the assay with HCT-116; 33.8 µM in the assay with MCF7; 39.5 µM with HepG2; 33.4 µM with A549.

Regarding `CC(=O)O[C@H]1CC[C@]2(C)[C@H]3C(=O)C=C4[C@@H]5C[C@@](C)(C(=O)Nc6nc7c(C)cccc7s6)CC[C@]5(C)CC[C@@]4(C)[C@]3(C)CC[C@H]2C1(C)C`, the IC50 (in assay [1]; in the assay on HCT-116; in the assay with MCF7; in the assay on HepG2; in the assay with A549) was over 100 µM throughout.

`COc1cccc2sc(NC(=O)[C@@]3(C)CC[C@]4(C)CC[C@]5(C)C(=CC(=O)[C@@H]6[C@@]7(C)CC[C@H](OC(C)=O)C(C)(C)[C@@H]7CC[C@]65C)[C@@H]4C3)nc12`: the IC50 (in assay [1]; in the assay with HCT-116; in the assay with MCF7; in the assay with HepG2; with A549) was over 100 µM each time.

`CC1(C)[C@@H](O)CC[C@]2(C)[C@H]3C(=O)C=C4[C@@H]5C[C@@](C)(C(=O)Nc6nc7ccc(Cl)cc7s6)CC[C@]5(C)CC[C@@]4(C)[C@]3(C)CC[C@@H]12`: the IC50 in assay [1] worked out at 36.9 µM; with HCT-116 it was 16.3 µM; with MCF7, 16.5 µM; in the assay with HepG2, 21.8 µM; in the assay on A549, 22.8 µM.

Consider `O=c1[nH]cc(F)c(=O)[nH]1` [FLUOROURACIL], for which the IC50 is 17.2 µM in the assay with HCT-116, 15.8 µM in the assay with MCF7, 23.6 µM in the assay on HepG2 and 19.5 µM in the assay with A549.

(Values after ChEMBL document CHEMBL4219101, “Discovery of 18β-glycyrrhetinic acid conjugated aminobenzothiazole derivatives as Hsp90-Cdc37 interaction disruptors that inhibit cell migration and reverse drug resistance” (Bioorg Med Chem, 2018).)
